Test results reported in ChEMBL document CHEMBL4414545, “Beta-Glucuronidase Catalyzes Deconjugation and Activation of Curcumin-Glucuronide in Bone” (J Nat Prod, 2019).

Columns and labels:
[1] = AUC (0 to infinity) in C57BL/6J mouse bone marrow at 500 mg/kg administered via oral gavage measured after 30 mins by LC-MS analysis; type: ADME, organism-based; set-up: dose 500 mg/kg, route oral, time infinity
Outline: (§1)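 Female 4-week C57BL/6J mice given a single oral gavage of curcumin, 500 mg/kg in DMSO. Serum and bone marrow were collected under isoflurane at the indicated times up to 48 h, n=4/group. Total curcumin (aglycone plus glucuronide) was measured by LC/MS with d6-curcumin standards. PK parameters came from noncompartmental analysis after extravascular dosing.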

[2] = Drug concentration in C3H/HeJ mouse exhibiting decrease in GUSB activity assessed as level of aglycone curcumin in serum at 100 mg/kg, ip measured after 20 mins by LC-MS analysis; type: ADME, organism-based; conditions: in vivo, read-out: Ct
Outline: (§2)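 Curcumin at 100 mg/kg in DMSO was given ip to 15-week C57BL/6J, C3H/HeJ or mps/mps (GUSB-null) mice, n=3–4/group. Serum and marrow were harvested 20 min later. Marrow was resuspended in 50 mM sodium acetate pH 5 for 2 h on ice. Aglycone and glucuronidated curcumin were measured by LC/MS, with marrow values corrected to the original pellet volume.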

[3] = Ratio of AUC (0 to infinity) in C57BL/6J mouse serum to AUC (0 to infinity) in C57BL/6J mouse bone marrow at 500 mg/kg administered via oral gavage; type: ADME, organism-based; conditions: in vivo
RAW264.7 [4] = test: Inhibition of RANKL-induced osteoclastogenesis in murine RAW264.7 cells assessed as formation of TRAP positive multinucleated osteoclasts pretreated for 4 hrs followed by RANKL addition measured after 72 hrs; type: functional, cell-based; conditions: Mus musculus
Outline: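 RAW 264.7 cells, used within 10 passages, were seeded at 5×10^3/well in DMEM with 10% FBS and allowed to adhere overnight at 37°C. Cells were pretreated 4 h with aglycone curcumin or curcumin-glucuronide, then given RANKL (50 ng/mL final) for 72 h. TRAP-positive multinucleated osteoclasts were counted, n=4/group.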

[5] = Cmax in C57BL/6J mouse serum at 500 mg/kg administered via oral gavage measured after 30 mins by LC-MS analysis; type: ADME, organism-based; set-up: dose 500 mg/kg, route oral; outline: as §1
[6] = Drug metabolism in mps/mps mutant mouse assessed as level of curcumin-glucuronide in serum at 100 mg/kg, ip measured after 20 mins by LC-MS analysis; type: ADME, organism-based; conditions: in vivo, read-out: Ct; outline: as §2
[7] = Half-life in C57BL/6J mouse serum at 500 mg/kg administered via oral gavage measured after 30 mins by LC-MS analysis; type: ADME, organism-based; conditions: in vivo, 0.5 h; outline: as §1
[8] = Ratio of AUC (0 to 48 hrs) in C57BL/6J mouse serum to AUC (0 to 48 hrs) in C57BL/6J mouse bone marrow at 500 mg/kg administered via oral gavage; type: ADME, organism-based; conditions: in vivo
[9] = Drug concentration in C57BL/6J mouse assessed as level of aglycone curcumin in bone marrow at 500 mg/kg administered via oral gavage measured after 30 mins by LC-MS analysis; type: ADME, organism-based; conditions: in vivo, 0.5 h, read-out: Ct
Outline: (§3)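 Oral gavage of curcumin, 500 mg/kg in DMSO, to C57BL/6J or C3H/HeJ mice, n=3–4/group. Serum and marrow were taken 30 min post-dose. Marrow pellets from leg centrifugation were resuspended in 50 mM sodium acetate pH 5 and kept 2 h on ice; supernatants were used. Aglycone curcumin and curcumin-glucuronide were quantified by LC/MS, with marrow values adjusted to pellet volume.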

[10] = AUC (0 to 48 hrs) in C57BL/6J mouse serum at 500 mg/kg administered via oral gavage measured after 30 mins by LC-MS analysis; type: ADME, organism-based; set-up: time < 48 hr, dose 500 mg/kg, route oral; outline: as §1
[11] = Half-life in C57BL/6J mouse bone marrow at 500 mg/kg administered via oral gavage measured after 30 mins by LC-MS analysis; type: ADME, organism-based; conditions: in vivo, 0.5 h; outline: as §1
RAW264.7 [12] = test: Cytotoxicity against murine RAW264.7 cells assessed as effect on cell viability at 3 uM; type: cell-based; conditions: mouse, raw264.7, 3 µM
[13] = Drug concentration in C3H/HeJ mouse exhibiting decrease in GUSB activity assessed as level of aglycone curcumin in bone marrow at 100 mg/kg, ip measured after 20 mins by LC-MS analysis; type: ADME, organism-based; conditions: in vivo, read-out: Ct; outline: as §2
[14] = Drug metabolism in C3H/HeJ mouse exhibiting decrease in GUSB activity assessed as level of curcumin-glucuronide in serum at 100 mg/kg, ip measured after 20 mins by LC-MS analysis; type: ADME, organism-based; conditions: in vivo, read-out: Ct; outline: as §2
[15] = Drug metabolism in C3H/HeJ mouse exhibiting decrease in GUSB activity assessed as level of curcumin-glucuronide in bone marrow at 500 mg/kg administered via oral gavage measured after 30 mins by LC-MS analysis; type: ADME, organism-based; conditions: read-out: Ct, in vivo, 0.5 h; outline: as §3
[16] = AUC (0 to infinity) in C57BL/6J mouse serum at 500 mg/kg administered via oral gavage measured after 30 mins by LC-MS analysis; type: ADME, organism-based; set-up: dose 500 mg/kg, route oral, time infinity; outline: as §1
[17] = Drug concentration in C3H/HeJ mouse exhibiting decrease in GUSB activity assessed as level of curcumin-glucuronide in bone marrow at 100 mg/kg, ip measured after 20 mins by LC-MS analysis; type: ADME, organism-based; conditions: in vivo, read-out: Ct; outline: as §2
[18] = Drug concentration in C3H/HeJ mouse exhibiting decrease in GUSB activity assessed as level of aglycone curcumin in bone marrow at 500 mg/kg administered via oral gavage measured after 30 mins by LC-MS analysis; type: ADME, organism-based; conditions: in vivo, 0.5 h, read-out: Ct; outline: as §3
[19] = Drug metabolism in C57BL/6J mouse assessed as level of curcumin-glucuronide in serum at 500 mg/kg administered via oral gavage measured after 30 mins by LC-MS analysis; type: ADME, organism-based; conditions: in vivo, 0.5 h, read-out: Ct; outline: as §3
[20] = Tmax in C57BL/6J mouse bone marrow at 500 mg/kg administered via oral gavage measured after 30 mins by LC-MS analysis; type: ADME, organism-based; outline: as §1
[21] = Drug metabolism in C3H/HeJ mouse exhibiting decrease in GUSB activity assessed as level of curcumin-glucuronide in serum at 500 mg/kg administered via oral gavage measured after 30 mins by LC-MS analysis; type: ADME, organism-based; conditions: in vivo, 0.5 h, read-out: Ct; outline: as §3
[22] = Cmax in C57BL/6J mouse bone marrow at 500 mg/kg administered via oral gavage measured after 30 mins by LC-MS analysis; type: ADME, organism-based; set-up: dose 500 mg/kg, route oral; outline: as §1
[23] = Drug metabolism in C57BL/6J mouse assessed as level of curcumin-glucuronide in bone marrow at 500 mg/kg administered via oral gavage measured after 30 mins by LC-MS analysis; type: ADME, organism-based; conditions: in vivo, 0.5 h, read-out: Ct; outline: as §3
[24] = Drug concentration in C57BL/6J mouse assessed as level of aglycone curcumin in bone marrow at 100 mg/kg, ip measured after 20 mins by LC-MS analysis; type: ADME, organism-based; conditions: in vivo, read-out: Ct; outline: as §2
[25] = Drug metabolism in C57BL/6J mouse assessed as level of curcumin-glucuronide in serum at 100 mg/kg, ip measured after 20 mins by LC-MS analysis; type: ADME, organism-based; conditions: in vivo, read-out: Ct; outline: as §2
[26] = Drug concentration in C57BL/6J mouse assessed as level of aglycone curcumin in serum at 500 mg/kg administered via oral gavage measured after 30 mins by LC-MS analysis; type: ADME, organism-based; conditions: in vivo, 0.5 h, read-out: Ct; outline: as §3
[27] = Drug concentration in mps/mps mutant mouse assessed as level of aglycone curcumin in bone marrow at 100 mg/kg, ip measured after 20 mins by LC-MS analysis; type: ADME, organism-based; conditions: in vivo, read-out: Ct; outline: as §2
[28] = Prodrug conversion in C57BL/6J mouse bone marrow assessed as beta-glucuronidase mediated effect on aglycone curcumin level at 500 mg/kg administered via oral gavage incubated for 30 mins followed by resuspension in sodium acetate buffer at pH 5 measured after 2 hrs in presence of saccharolactone by LC-MS analysis; type: ADME, organism-based; conditions: in vivo, pH 5, 500 mg/kg
Outline: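 C57BL/6J mice were gavaged with curcumin at 500 mg/kg, and marrow was harvested 30 min later. Marrow was resuspended in 50 mM sodium acetate pH 5 with or without 10 mM saccharolactone, or mice received saccharolactone 1 g/kg ip in saline 1 h before curcumin. Suspensions were kept 2 h on ice, and aglycone curcumin (% of total) was measured by LC/MS, n=3–4/group.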

[29] = Drug metabolism in C57BL/6J mouse assessed as level of curcumin-glucuronide in bone marrow at 100 mg/kg, ip measured after 20 mins by LC-MS analysis; type: ADME, organism-based; conditions: in vivo, read-out: Ct; outline: as §2
[30] = Drug concentration in mps/mps mutant mouse assessed as level of aglycone curcumin in serum at 100 mg/kg, ip measured after 20 mins by LC-MS analysis; type: ADME, organism-based; conditions: in vivo, read-out: Ct; outline: as §2
[31] = Drug concentration in C57BL/6J mouse assessed as level of aglycone curcumin in serum at 100 mg/kg, ip measured after 20 mins by LC-MS analysis; type: ADME, organism-based; conditions: in vivo, read-out: Ct; outline: as §2
[32] = Ratio of drug concentration in C57BL/6J mouse bone marrow to drug concentration in C57BL/6J mouse serum; type: ADME
[33] = AUC (0 to 48 hrs) in C57BL/6J mouse bone marrow at 500 mg/kg administered via oral gavage measured after 30 mins by LC-MS analysis; type: ADME, organism-based; set-up: time < 48 hr, dose 500 mg/kg, route oral; outline: as §1
[34] = Prodrug conversion in C57BL/6J mouse serum assessed as effect on aglycone curcumin level at 500 mg/kg administered via oral gavage incubated for 30 mins followed by resuspension in sodium acetate buffer at pH 5 measured after 2 hrs in presence of saccharolactone by LC-MS analysis; type: ADME, organism-based; conditions: in vivo, pH 5, 500 mg/kg
[35] = Tmax in C57BL/6J mouse serum at 500 mg/kg administered via oral gavage measured after 30 mins by LC-MS analysis; type: ADME, organism-based; outline: as §1

What does the source list for `COc1cc(/C=C/C(=O)CC(=O)/C=C/c2ccc(O)c(OC)c2)ccc1O` [CURCUMIN]?
AUC(0-inf) [1]: 48.3 µM·h; concentration [2]: 2800 nM; Ratio [3]: 10; IC50 (RAW264.7 [4]): 3 µM; Cmax [5]: 106000 nM; concentration [6]: 151000 nM; t1/2 [7]: 264 min; Ratio [8]: 10; concentration [9]: 1140 nM; AUC(0-t) at 48 h [10]: 487 µM·h; t1/2 [11]: 468 min; Activity (RAW264.7 [12]): Non-Toxic; concentration [13]: 500 nM; concentration [14]: 92100 nM; concentration [15]: 1190 nM; AUC(0-inf) [16]: 488 µM·h; concentration [17]: 2700 nM; concentration [18]: 470 nM; concentration [19]: 82700 nM; Tmax [20]: 30 min; concentration [21]: 80000 nM; Cmax [22]: 5900 nM; concentration [23]: 360 nM; concentration [24]: 1900 nM; concentration [25]: 92700 nM; concentration [26]: 170 nM; concentration [27]: 400 nM; Drug metabolism [28]: Metabolite_Detected; concentration [29]: 1300 nM; concentration [30]: 22800 nM; concentration [31]: 7200 nM; Kp [32]: 3; AUC(0-t) at 48 h [33]: 48 µM·h; Drug metabolism [34]: Metabolite_Detected; Tmax [35]: 30 min
